Reference: ChEMBL document CHEMBL4334458, “Design, synthesis and antibacterial evaluation of novel 15-membered 11a-azahomoclarithromycin derivatives with the 1, 2, 3-triazole side chain” (Eur J Med Chem, 2019)
≈ marks a conversion by molar mass, not a printed value.

Columns and labels:
Type in all cases: functional
Staphylococcus aureus [1] = test: Antibacterial activity against erythromycin-susceptible Staphylococcus aureus ATCC 25923 incubated for 24 hrs by broth dilution method; details: ATCC 25923, 24 h
Outline: (§1)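 CLSI broth microdilution in cation-adjusted Mueller-Hinton broth. Twofold dilutions spanned 0.25–128 or 0.5–256 µg/mL, with CAM and AZM as controls. Log-phase bacteria were added and incubated 24 h at 37 °C. MIC was read by turbidity as the concentration of the last clear well.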

Streptococcus pyogenes [2] = test: Antibacterial activity against erythromycin-susceptible Streptococcus pyogenes 1 clinical isolate incubated for 24 hrs by broth dilution method; outline: as §1
Escherichia coli = test: Antibacterial activity against penicillin-susceptible Escherichia coli ATCC 25922 incubated for 24 hrs by broth dilution method; details: ATCC 25922, 24 h; outline: as §1
Pseudomonas aeruginosa = test: Antibacterial activity against penicillin-susceptible Pseudomonas aeruginosa ATCC 27853 incubated for 24 hrs by broth dilution method; details: ATCC 27853, 24 h; outline: as §1
Bacillus subtilis = test: Antibacterial activity against penicillin-susceptible Bacillus subtilis ATCC 9372 incubated for 24 hrs by broth dilution method; details: ATCC 9372, 24 h; outline: as §1
Staphylococcus aureus [3] = test: Antibacterial activity against penicillin-resistant Staphylococcus aureus ATCC 31007 incubated for 24 hrs by broth dilution method; details: ATCC 31007, 24 h
Staphylococcus aureus [4] = test: Antibacterial activity against methicillin-resistant Staphylococcus aureus ATCC 43300 incubated for 24 hrs by broth dilution method; details: ATCC 43300, 24 h
Streptococcus pneumoniae [5] = test: Antibacterial activity against erythromycin-resistant Streptococcus pneumoniae B1 expressing the ermB incubated for 24 hrs by broth dilution method
Streptococcus pneumoniae [6] = test: Antibacterial activity against erythromycin-resistant Streptococcus pneumoniae AB11 expressing the ermB and mefA incubated for 24 hrs by broth dilution method
Streptococcus pyogenes [7] = test: Antibacterial activity against erythromycin-resistant Streptococcus pyogenes 2 clinical isolate incubated for 24 hrs by broth dilution method
Staphylococcus aureus [8] = test: Ratio of MIC for CAM to MIC for test compound for antibacterial activity against penicillin-resistant Staphylococcus aureus ATCC 31007 incubated for 24 hrs by broth dilution method
Outline: (§2)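 Ratio of clarithromycin MIC to compound MIC. Both MICs come from CLSI broth microdilution in cation-adjusted Mueller-Hinton broth with 2-fold dilutions, log-phase inoculum and 24 h at 37 °C, read by turbidity as the last clear well.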

Streptococcus pneumoniae [9] = test: Ratio of MIC for CAM to MIC for test compound for antibacterial activity against erythromycin-resistant Streptococcus pneumoniae AB11 expressing the ermB and mefA incubated for 24 hrs by broth dilution method; outline: as §2
Streptococcus pyogenes [10] = test: Ratio of MIC for CAM to MIC for test compound for antibacterial activity against erythromycin-resistant Streptococcus pyogenes 2 clinical isolate incubated for 24 hrs by broth dilution method; outline: as §2

SMILES | MIC (Staphylococcus aureus [1]) [µg/mL] | MIC (Streptococcus pyogenes [2]) [µg/mL] | MIC (Escherichia coli) [µg/mL] | MIC (Pseudomonas aeruginosa) [µg/mL] | MIC (Bacillus subtilis) [µg/mL] | MIC (Staphylococcus aureus [3]) [µg/mL] | MIC (Staphylococcus aureus [4]) [µg/mL] | MIC (Streptococcus pneumoniae [5]) [µg/mL] | MIC (Streptococcus pneumoniae [6]) [µg/mL] | MIC (Streptococcus pyogenes [7]) [µg/mL] | Ratio (Staphylococcus aureus [8]) | Ratio (Streptococcus pneumoniae [9]) | Ratio (Streptococcus pyogenes [10])
CCCCc1ccc(-c2cn(C[C@H]3COC(=O)[C@H](C)[C@@H](O[C@H]4C[C@@](C)(OC)[C@@H](O)[C@H](C)O4)[C@H](C)[C@@H](O[C@@H]4O[C@H](C)C[C@H](N(C)C)[C@H]4O)[C@](C)(OC)C[C@@H](C)[C@H](O)[C@H](C)CN3C)nn2)cc1 | 16 (≈ 17.4 µM) | 4 (≈ 4.36 µM) | > 128 | > 128 | 8 (≈ 8.71 µM) | 16 (≈ 17.4 µM) | > 256 | > 256 | 16 (≈ 17.4 µM) | 16 (≈ 17.4 µM) | 8 - 16 | 8 - 16 | 8 - 16
CO[C@]1(C)C[C@@H](C)[C@H](O)[C@H](C)CN(C)C[C@@H](COCc2cn(-c3cccc(C(F)(F)F)c3)nn2)OC(=O)[C@H](C)[C@@H](O[C@H]2C[C@@](C)(OC)[C@@H](O)[C@H](C)O2)[C@H](C)[C@H]1O[C@@H]1O[C@H](C)C[C@H](N(C)C)[C@H]1O | 8 (≈ 8.33 µM) | 4 (≈ 4.17 µM) | 128 (≈ 133 µM) | > 128 | 2 (≈ 2.08 µM) | 64 (≈ 66.7 µM) | 32 (≈ 33.3 µM) | 32 (≈ 33.3 µM) | 16 (≈ 16.7 µM) | 32 (≈ 33.3 µM) |  |  | 
CCCCc1ccc(-c2cn(C[C@@H]3COC(=O)[C@H](C)[C@@H](O[C@H]4C[C@@](C)(OC)[C@@H](O)[C@H](C)O4)[C@H](C)[C@@H](O[C@@H]4O[C@H](C)C[C@H](N(C)C)[C@H]4O)[C@](C)(OC)C[C@@H](C)[C@H](O)[C@H](C)CN3C)nn2)cc1 | 128 (≈ 139 µM) | 16 (≈ 17.4 µM) | 128 (≈ 139 µM) | > 128 | 32 (≈ 34.8 µM) | 64 (≈ 69.7 µM) | 128 (≈ 139 µM) | 64 (≈ 69.7 µM) | 64 (≈ 69.7 µM) | 16 (≈ 17.4 µM) |  |  | 
CO[C@]1(C)C[C@@H](C)[C@H](O)[C@H](C)CN(C)[C@@H](Cn2cc(-c3ccc(F)cc3)nn2)COC(=O)[C@H](C)[C@@H](O[C@H]2C[C@@](C)(OC)[C@@H](O)[C@H](C)O2)[C@H](C)[C@H]1O[C@@H]1O[C@H](C)C[C@H](N(C)C)[C@H]1O | 64 (≈ 72.7 µM) | 16 (≈ 18.2 µM) | > 128 | > 128 | 32 (≈ 36.4 µM) | 128 (≈ 145 µM) | 128 (≈ 145 µM) | 256 (≈ 291 µM) | 128 (≈ 145 µM) | 128 (≈ 145 µM) |  |  | 
CO[C@]1(C)C[C@@H](C)[C@H](O)[C@H](C)CN(C)C[C@H](COCc2cn(-c3ccc(OC(F)(F)F)cc3)nn2)OC(=O)[C@H](C)[C@@H](O[C@H]2C[C@@](C)(OC)[C@@H](O)[C@H](C)O2)[C@H](C)[C@H]1O[C@@H]1O[C@H](C)C[C@H](N(C)C)[C@H]1O | 2 (≈ 2.05 µM) | 2 (≈ 2.05 µM) | 64 (≈ 65.6 µM) | 16 (≈ 16.4 µM) | 1 (≈ 1.02 µM) | 128 (≈ 131 µM) | 128 (≈ 131 µM) | 128 (≈ 131 µM) | 32 (≈ 32.8 µM) | 32 (≈ 32.8 µM) |  |  | 
CO[C@]1(C)C[C@@H](C)[C@H](O)[C@H](C)CN(C)[C@H](Cn2cc(-c3ccc(Cl)cc3)nn2)COC(=O)[C@H](C)[C@@H](O[C@H]2C[C@@](C)(OC)[C@@H](O)[C@H](C)O2)[C@H](C)[C@H]1O[C@@H]1O[C@H](C)C[C@H](N(C)C)[C@H]1O | 8 (≈ 8.92 µM) | 8 (≈ 8.92 µM) | 128 (≈ 143 µM) | > 128 | 8 (≈ 8.92 µM) | 64 (≈ 71.4 µM) | 64 (≈ 71.4 µM) | 64 (≈ 71.4 µM) | 64 (≈ 71.4 µM) | 32 (≈ 35.7 µM) |  |  | 
CO[C@]1(C)C[C@@H](C)[C@H](O)[C@H](C)CN(C)[C@@H](Cn2cc(-c3ccccn3)nn2)COC(=O)[C@H](C)[C@@H](O[C@H]2C[C@@](C)(OC)[C@@H](O)[C@H](C)O2)[C@H](C)[C@H]1O[C@@H]1O[C@H](C)C[C@H](N(C)C)[C@H]1O | 64 (≈ 74.2 µM) | 16 (≈ 18.5 µM) | > 128 | > 128 | 32 (≈ 37.1 µM) | > 256 | > 256 | > 256 | 256 (≈ 297 µM) | 256 (≈ 297 µM) |  |  | 
CO[C@]1(C)C[C@@H](C)[C@H](O)[C@H](C)CN(C)C[C@@H](COCc2cn(-c3ccccc3)nn2)OC(=O)[C@H](C)[C@@H](O[C@H]2C[C@@](C)(OC)[C@@H](O)[C@H](C)O2)[C@H](C)[C@H]1O[C@@H]1O[C@H](C)C[C@H](N(C)C)[C@H]1O | 1 (≈ 1.12 µM) | 1 (≈ 1.12 µM) | 128 (≈ 143 µM) | 128 (≈ 143 µM) | 1 (≈ 1.12 µM) | > 256 | 256 (≈ 287 µM) | 256 (≈ 287 µM) | 64 (≈ 71.7 µM) | 64 (≈ 71.7 µM) |  |  | 
CCc1ccc(-n2cc(COC[C@@H]3CN(C)C[C@@H](C)[C@@H](O)[C@H](C)C[C@@](C)(OC)[C@H](O[C@@H]4O[C@H](C)C[C@H](N(C)C)[C@H]4O)[C@@H](C)[C@H](O[C@H]4C[C@@](C)(OC)[C@@H](O)[C@H](C)O4)[C@@H](C)C(=O)O3)nn2)cc1 | 4 (≈ 4.35 µM) | 4 (≈ 4.35 µM) | 128 (≈ 139 µM) | 128 (≈ 139 µM) | 2 (≈ 2.17 µM) | 64 (≈ 69.6 µM) | 64 (≈ 69.6 µM) | 32 (≈ 34.8 µM) | 32 (≈ 34.8 µM) | 32 (≈ 34.8 µM) |  |  | 
COc1ccc(-c2cn(C[C@H]3CN(C)C[C@@H](C)[C@@H](O)[C@H](C)C[C@@](C)(OC)[C@H](O[C@@H]4O[C@H](C)C[C@H](N(C)C)[C@H]4O)[C@@H](C)[C@H](O[C@H]4C[C@@](C)(OC)[C@@H](O)[C@H](C)O4)[C@@H](C)C(=O)O3)nn2)cc1 | 1 (≈ 1.12 µM) | 0.12 (≈ 0.135 µM) | 32 (≈ 35.9 µM) | 64 (≈ 71.7 µM) | 1 (≈ 1.12 µM) | > 256 | > 256 | > 256 | 256 (≈ 287 µM) | 128 (≈ 143 µM) |  |  | 
CO[C@]1(C)C[C@@H](C)[C@H](O)[C@H](C)CN(C)C[C@@H](Cn2cc(-c3ccc(Cl)cc3)nn2)OC(=O)[C@H](C)[C@@H](O[C@H]2C[C@@](C)(OC)[C@@H](O)[C@H](C)O2)[C@H](C)[C@H]1O[C@@H]1O[C@H](C)C[C@H](N(C)C)[C@H]1O | 8 (≈ 8.92 µM) | 2 (≈ 2.23 µM) | 128 (≈ 143 µM) | > 128 | 16 (≈ 17.8 µM) | 64 (≈ 71.4 µM) | 64 (≈ 71.4 µM) | 64 (≈ 71.4 µM) | 64 (≈ 71.4 µM) | 32 (≈ 35.7 µM) |  |  | 
CO[C@]1(C)C[C@@H](C)[C@H](O)[C@H](C)CN(C)C[C@@H](Cn2cc(-c3ccccc3)nn2)OC(=O)[C@H](C)[C@@H](O[C@H]2C[C@@](C)(OC)[C@@H](O)[C@H](C)O2)[C@H](C)[C@H]1O[C@@H]1O[C@H](C)C[C@H](N(C)C)[C@H]1O | 0.5 (≈ 0.58 µM) | 0.5 (≈ 0.58 µM) | 64 (≈ 74.2 µM) | 64 (≈ 74.2 µM) | 1 (≈ 1.16 µM) | 128 (≈ 148 µM) | 256 (≈ 297 µM) | 64 (≈ 74.2 µM) | 64 (≈ 74.2 µM) | 64 (≈ 74.2 µM) |  |  | 
